Source: PubChem
An excerpt weighted towards active compounds, which were near 1.6% of everything screened.
TNF death inh: inhibitors of TNF-alpha induced necroptosis in Jurkat FADD-/- cells. Jurkat FADD-/- TNF necroptosis rescue, ATP luminescence, 24 h; 0 = TNF only, 100 = no-TNF cells. 220,000 compounds, 0.068% hits. AID 463075. activation (protection from cell death), % at 10 µM;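 active = activation, meaning protection from cell death, of at least 50% relative to plate controls; inactive = activation below 50%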;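 note: necroptosis triggered by 40 ng/mL TNF-alpha added together with compound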
Wee1 stabilizer: blocks degradation of human Wee1 kinase; P30291; HeLa Luc-Wee1K328M stability, luciferase luminescence; 100% = proteasome inhibitor MG132 effect; reporter increase, % at 5 µM; 220,000 compounds, 1.2% hits; AID 1321;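 active = activation above the mean of all tested compounds plus 3 SD, set per screening run, cut at about 8.8% in these data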;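 note: cells exposed to compound for 20 h before luminescence read; 0% = DMSO alone and 100% = MG132 at 30 µM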
Pf gamet viab: kills late stage P. falciparum gametocytes; inhibition, % at 10.9 µM; 150,000 compounds, 0.065% hits; P. falciparum stage V gametocytes, ATP luminescence, 24 h; AID 743093;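 active = inhibition above the mean plus 3 SD of compounds within the control limits, set per campaign, cut at about 38% in these data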;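 note: 0% = DMSO wells and 100% = medium only without gametocytes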
zVAD death inh: L929 zVAD cell death inhibition; L929 zVAD necroptosis rescue, ATP luminescence, 24 h; with zVAD 60 µM; viability rescue, % at 10 µM; AID 1377; 220,000 compounds, 0.38% hits;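 active = activation, scaled between plate controls, above about 75%, limit read from the data; inactive = activation under that limit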;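 note: 0% = zVAD with DMSO and 100% = DMSO alone without zVAD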
MDM2 E3 inh: blocks human Mdm2 ubiquitin ligase activity; cell-based MDM2 ubiquitination luciferase reporter, 2 h; 0 = plate control, 100 = twice control, blank-subtracted; signal enhancement, % at 5 µM; Q00987; AID 1230; 210,000 compounds, 0.11% hits;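 active = signal enhancement of 30% or more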;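 note: luminescence tracks abundance of the self-degrading MDM2-luciferase fusion protein; higher signal means inhibition of MDM2 E3 ligase activity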
Target sequence (Q00987 whole entry, looked up, the tested form may be a part): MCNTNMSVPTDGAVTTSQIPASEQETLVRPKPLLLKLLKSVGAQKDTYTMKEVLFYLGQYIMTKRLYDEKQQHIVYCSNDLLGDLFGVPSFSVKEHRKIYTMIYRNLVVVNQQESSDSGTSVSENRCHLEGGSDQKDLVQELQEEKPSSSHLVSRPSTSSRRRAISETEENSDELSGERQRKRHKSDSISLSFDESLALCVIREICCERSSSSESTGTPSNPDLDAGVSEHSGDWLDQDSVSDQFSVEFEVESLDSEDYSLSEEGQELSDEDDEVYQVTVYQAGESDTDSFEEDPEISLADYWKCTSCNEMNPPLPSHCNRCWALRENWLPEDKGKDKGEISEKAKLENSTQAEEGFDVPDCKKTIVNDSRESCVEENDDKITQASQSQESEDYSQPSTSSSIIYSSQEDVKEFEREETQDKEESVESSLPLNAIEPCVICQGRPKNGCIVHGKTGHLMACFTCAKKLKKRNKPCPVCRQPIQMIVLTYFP
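Test system: stable mammalian line carrying autodegrading MDM2–luciferase fusion reporter; quantity: 2000 cells in each well; times: 4 h cell settling then 2 h compound exposure, 37 °C; detection: luminescence with SteadyLite reagent, 15 min at room temperature; evaluation: percent signal gain over controls, blank-subtracted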
Wee1 degr conf: human Wee1 degradation inhibition, confirmation | shares compounds with Wee1 stabilizer | HeLa Luc-Wee1K328M degradation, luminescence; vehicle 0%, proteasome-blocked wells 100% | activation, % at 5 µM | 1,100 compounds, 4% hits; in the data active = activation above about 8.9%
Active calls of the source: *; x = no result given.

SMILES	TNF death inh	Wee1 stabilizer	Pf gamet viab	zVAD death inh	MDM2 E3 inh	Wee1 degr conf
COC(=O)c1cc(NC(=O)c2cc(-c3ccc(OC)cc3)oc2C(F)(F)F)ccc1N1CCOCC1	3	12*	1	6	-21	2
CCN1c2ccccc2-c2nc3ccccc3n2C1c1ccncc1 (centres undefined)	0	16*	x	0	-8	-1
O=C(Cn1nc(C(=O)O)c2ccccc2c1=O)c1c[nH]c2ccccc12	-1	-2	22	66	-11	x
CCOC(=O)CSc1ccc(S(=O)(=O)N2CCC(C)CC2)cc1[N+](=O)[O-]	3	2	-2	x	-1	x
COC(=O)C1=C(C)NC(=O)/C1=C\c1cc(C)n(-c2c(C)cccc2C)c1C	0	-1	x	1	-18	x
Cc1onc(-c2ccccc2)c1C(=O)N1CCN(C)CC1	0	17*	x	0	-36	-1
Cc1ccc(N(CC(O)CN2C(=O)NC(C)(C)C2=O)S(=O)(=O)c2ccc(C)cc2)cc1 (centres undefined)	1	13*	1	0	-12	0
CC1CCCN(CC(O)COC(c2ccccc2)c2ccccc2)C1 (centres undefined)	1	12*	x	-1	-4	-1
COc1cc(/C=c2\s/c(=C(/C#N)C(=O)N3CCCC3)n(-c3ccccc3)c2=O)ccc1O	-4	-2	-1	-1	0	x
O=C(Nc1nc2ccccc2[nH]1)c1cccs1	8	12*	x	9	-24	-1
N#Cc1nc(Cc2cccc3ccccc23)oc1NCCCN1CCOCC1	-1	-2	2	0	-8	x
Cc1cc(C)c2c(=O)n(CC(=O)N3CCC(N4CCCCC4)CC3)sc2n1	-4	0	x	0	-1	x
Nc1nnc(-c2cccc([N+](=O)[O-])c2)o1	3	11*	3	1	-13	2
CCN(CC)C(=O)COc1ccc(S(=O)(=O)N2CCCC2)cc1	x	x	-4	x	x	x
O=C(C[n+]1ccc(C(=O)N/N=C/c2ccc(Cl)cc2Cl)cc1)c1ccccc1	-4	13*	x	2	-10	-6
Cc1cc(C)nc(N/N=C/c2sccc2C)n1	0	3	x	0	-1	x
COc1ccc(-c2cc3ccccc3[nH]2)cc1	1	5	-28	1	-4	x
C/C(=N\NC(=O)c1ccccc1)c1ccc(NC(=O)c2cccs2)cc1	2	13*	-17	0	-13	1
CCC(=O)Nc1ccc(-c2nc3ccccc3c(=O)o2)cc1	0	13*	x	0	-15	1
CCC(C)c1ccc(O)c(NC(=O)c2cccnc2)c1 (centres undefined)	24	-3	x	0	-7	x
NCCOc1ccccc1OCCN	-1	12*	16	1	-12	0
O=C(OCC(=O)c1ccccc1Cl)c1cnccn1	0	12*	x	0	-61	-6
Brc1cc2c(cc1Br)OCCOCCOCCOCCO2	1	19*	14	0	-10	2
O=S(=O)(Nc1nc2ccccc2nc1Nc1ccc2c(c1)OCO2)c1ccccc1	-1	14*	x	1	-24	-1
COc1cccc(NC(=O)C2CC(=O)OC23CCOC(C)(C)C3)c1 (centres undefined)	1	24*	x	0	-8	2
SMILES	TNF death inh	Wee1 stabilizer	Pf gamet viab	zVAD death inh	MDM2 E3 inh	Wee1 degr conf
COc1ccc(N2CCN(C(C)C(=O)Nc3nnc(C)s3)CC2)cc1 (centres undefined)	0	-3	x	4	6	x
CC(C)OCCCNC(=O)Nc1cccc2ccccc12	0	13*	14	2	2	0
Cc1cccc(NC(=O)C(=O)NCCc2c[nH]c3ccccc23)c1C	-1	3	6	1	-10	x
CNC(=O)c1cc(OCC(F)(F)F)ccc1OCC(F)(F)F	0	-2	-6	1	2	x
Cn1c(=O)[nH]c(=O)c2c1nc(CN1CCN(c3ccccc3F)CC1)n2CCCc1ccccc1	0	-2	x	-1	-4	x
O=C(Cc1ccccc1)Nc1nnc(SCC(=O)NC2CCCC2)s1	2	-3	-20	1	-16	x
